# Source: ChEMBL document CHEMBL2203116, “Synthesis and evaluation of novel carbon-11 labeled oxopurine analogues for positron emission tomography imaging of translocator protein (18 kDa) in peripheral organs” (J Med Chem, 2011)
# Tests used:
# Heart [1] = assay: Drug uptake in iv dosed Sprague-Dawley rat heart upto 30 mins by PET scanning; format: ADME, organism-based; settings: in vivo, 0.5 h
# Outline: (§1)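 Comparator radioligand 15–20 MBq/200 μL (0.15–0.18 nmol) injected iv into isoflurane-anesthetized male Sprague-Dawley rats. ROI time–activity curves for lung, heart, kidney, liver and cardiac blood pool. Uptake as decay-corrected SUV normalized to injected activity and body weight. n = 4, mean ± SD.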
# Blood = assay: Drug uptake in iv dosed Sprague-Dawley rat cardiac blood pool up to 30 mins by PET scanning; format: ADME, organism-based; settings: in vivo, 0.5 h; outline: as §1
# Lung [2] = assay: Drug uptake in iv dosed Sprague-Dawley rat lung after 27.5 mins by PET scanning; format: ADME, organism-based; settings: in vivo; outline: as §1
# Kidney [3] = assay: Drug uptake in iv dosed Sprague-Dawley rat kidney upto 30 mins by PET scanning; format: ADME, organism-based; settings: in vivo, 0.5 h; outline: as §1
# Heart [4] = assay: Drug uptake in iv dosed Sprague-Dawley rat heart after 10 mins by PET scanning; format: ADME, organism-based; settings: in vivo; outline: as §1
# Liver = assay: Drug uptake in iv dosed Sprague-Dawley rat liver upto 30 mins by PET scanning; format: ADME, organism-based; settings: in vivo, 0.5 h; outline: as §1
# Kidney [5] = assay: Drug uptake in iv dosed Sprague-Dawley rat kidney after 10 mins by PET scanning; format: ADME, organism-based; settings: in vivo; outline: as §1
# Lung [6] = assay: Drug uptake in iv dosed Sprague-Dawley rat lung after 1 min by PET scanning; format: ADME, organism-based; settings: in vivo; outline: as §1
# Translocator protein = Translocator protein (Rattus norvegicus, UniProt P16257); assay: Displacement of [11C]-PK-11195 from TPSO in Sprague-Dawley rat brain homogenate after 30 mins by gamma counting; format: tissue-based
# [7] = Lipophilicity, log D of the compound in octanol-phosphate buffer at pH 7.4 by shake flask method; format: physicochemical
# Outline: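 Radioligand (~200000 cpm) shaken with n-octanol (3.0 g) and 0.1 M sodium phosphate buffer pH 7.4 (3.0 g). Vortexed 3 min at room temperature, centrifuged 3500 rpm for 5 min. Phases weighed and counted; organic layer repartitioned until consistent. LogD = log of the cpm/g octanol to cpm/g buffer ratio. Triplicate.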
# Sequence of Translocator protein (P16257 whole entry, looked up): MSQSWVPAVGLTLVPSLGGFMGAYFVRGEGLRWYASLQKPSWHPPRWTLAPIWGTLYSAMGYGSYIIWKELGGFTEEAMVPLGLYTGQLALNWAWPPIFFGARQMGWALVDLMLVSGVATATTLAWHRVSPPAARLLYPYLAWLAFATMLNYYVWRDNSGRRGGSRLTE
SMILES,Drug uptake (Heart [1]),Drug uptake (Blood),Drug uptake (Lung [2]),Drug uptake (Kidney [3]),Drug uptake (Heart [4]),Drug uptake (Liver),Drug uptake (Kidney [5]),Drug uptake (Lung [6]),SUV (Lung [2]),SUV (Heart [4]),SUV (Kidney [5]),SUV (Lung [6]),Ki (Translocator protein),logD [7]
CC[C@@H](C)N([11CH3])C(=O)c1cc2ccccc2c(-c2ccccc2Cl)n1,Active,Active,Active,Active,Active,Active,Active,Active,,,,,,
CCN(Cc1ccccc1)C(=O)Cn1c(=O)n([11CH3])c2cnc(-c3ccccc3)nc21,Active,Active,,Active,,Active,,,2.3,4.2,2.8,7.6,,
CCN(Cc1ccncc1)C(=O)Cn1c(=O)n(C)c2cnc(-c3ccccc3)nc21,,,,,,,,,,,,,5.1 nM,2.03
CCN(Cc1cccnc1)C(=O)Cn1c(=O)n(C)c2cnc(-c3ccccc3)nc21,,,,,,,,,,,,,13.2 nM,2.17
